Data: ChEMBL document CHEMBL1828602, “CNS and antimalarial activity of synthetic meridianin and psammopemmin analogs” (Bioorg Med Chem, 2011)

Columns and labels:
[1] = target: 5-hydroxytryptamine receptor 7 (Homo sapiens, UniProt P34969); assay: Displacement of [3H]LSD from 5-HT7 receptor after 1.5 hrs by scintillation counting
[2] = target: T1, Muscarinic acetylcholine receptor M5 (Homo sapiens, UniProt P08912); assay: Displacement of [3H]QNB from muscarinic acetylcholine M5 receptor after 1.5 hrs by scintillation counting
T1 sequence (P08912 whole entry): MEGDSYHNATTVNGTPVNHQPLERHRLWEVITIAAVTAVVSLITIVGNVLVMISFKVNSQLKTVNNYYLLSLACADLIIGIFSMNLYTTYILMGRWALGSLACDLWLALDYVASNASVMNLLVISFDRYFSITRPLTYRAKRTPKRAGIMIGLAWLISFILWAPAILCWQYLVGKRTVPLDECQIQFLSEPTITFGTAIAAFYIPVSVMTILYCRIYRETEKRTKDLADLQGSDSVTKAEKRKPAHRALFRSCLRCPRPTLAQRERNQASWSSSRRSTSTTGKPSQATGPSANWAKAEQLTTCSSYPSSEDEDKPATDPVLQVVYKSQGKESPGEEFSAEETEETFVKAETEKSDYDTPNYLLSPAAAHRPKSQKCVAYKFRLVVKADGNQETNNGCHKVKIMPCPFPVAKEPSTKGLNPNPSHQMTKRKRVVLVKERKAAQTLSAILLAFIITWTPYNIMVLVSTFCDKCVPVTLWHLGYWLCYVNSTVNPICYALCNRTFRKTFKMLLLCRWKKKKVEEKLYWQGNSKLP

A549 = assay: Cytotoxicity against human A549 cells after 72 hrs; assay type: cell-based
In short: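 A549 cells at 12,000 per well in DMEM F12 (no HEPES or phenol red) with 2% FBS and 1% penicillin–streptomycin, preincubated 24 h at 37 °C, 5% CO2. Compounds then added, 72 h incubation. Viability by MTS-type tetrazolium reagent, 1 h at 37 °C, absorbance at 490 nm. IC50 determined.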

[3] = target: 5-hydroxytryptamine receptor 1D (Homo sapiens, UniProt P28221); assay: Displacement of [3H]5-carboximidotryptamine from 5-HT1D receptor after 1.5 hrs by scintillation counting
[4] = target: 5-hydroxytryptamine receptor 2B (Homo sapiens, UniProt P41595); assay: Displacement of [3H]LSD from 5-HT2B receptor after 1.5 hrs by scintillation counting
Plasmodium falciparum = assay: Antimalarial activity against transgenic Plasmodium falciparum 3D7 infected in human A positive erythrocytes after 72 hrs by luciferase reporter gene assay; assay type: functional, organism-based; conditions: 3D7, 72 h
In short: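 Luciferase-expressing P. falciparum 3D7 kept in RPMI 1640 without phenol red, 10% heat-inactivated A+ human plasma, 4% washed A+ erythrocytes, 90% N2/5% O2/5% CO2, 37 °C. Ring-stage cultures (>70% rings) diluted to 0.5% parasitemia, 1.5% hematocrit. Eleven-point duplicate twofold series, final 100 to 0.098 µg/mL. Incubated 72 h, frozen at −20 °C, lysed, luminescence read (5 s integration). IC50 by nonlinear regression.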

[5] = target: T2, 5-hydroxytryptamine receptor 1A (Homo sapiens, UniProt P08908); assay: Displacement of [3H]8-OH-DPAT from 5-HT1A receptor after 1.5 hrs by scintillation counting
T2 sequence (P08908 whole entry): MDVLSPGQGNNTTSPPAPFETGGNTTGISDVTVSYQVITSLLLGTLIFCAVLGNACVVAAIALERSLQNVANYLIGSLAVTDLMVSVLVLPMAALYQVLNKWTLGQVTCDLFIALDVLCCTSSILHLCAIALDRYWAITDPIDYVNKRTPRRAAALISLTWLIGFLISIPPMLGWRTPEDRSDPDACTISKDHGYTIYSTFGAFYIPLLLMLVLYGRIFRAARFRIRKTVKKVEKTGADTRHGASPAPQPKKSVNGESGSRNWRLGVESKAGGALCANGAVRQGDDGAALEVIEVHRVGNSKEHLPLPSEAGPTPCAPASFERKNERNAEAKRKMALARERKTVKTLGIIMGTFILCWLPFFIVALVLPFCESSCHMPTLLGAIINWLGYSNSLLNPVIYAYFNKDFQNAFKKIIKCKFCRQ

D(1B) dopamine receptor = D(1B) dopamine receptor (Homo sapiens, UniProt P21918); assay: Displacement of [3H][…] from dopamine D5 receptor after 1.5 hrs by scintillation counting
[6] = target: Sodium-dependent dopamine transporter (Homo sapiens, UniProt Q01959); assay: Displacement of [3H]WIN35428 from DAT after 1.5 hrs by scintillation counting
[7] = target: T3, 5-hydroxytryptamine receptor 2C (Homo sapiens, UniProt P28335); assay: Displacement of [3H]mesulergine from 5-HT2C receptor after 1.5 hrs by scintillation counting
T3 sequence (P28335 whole entry): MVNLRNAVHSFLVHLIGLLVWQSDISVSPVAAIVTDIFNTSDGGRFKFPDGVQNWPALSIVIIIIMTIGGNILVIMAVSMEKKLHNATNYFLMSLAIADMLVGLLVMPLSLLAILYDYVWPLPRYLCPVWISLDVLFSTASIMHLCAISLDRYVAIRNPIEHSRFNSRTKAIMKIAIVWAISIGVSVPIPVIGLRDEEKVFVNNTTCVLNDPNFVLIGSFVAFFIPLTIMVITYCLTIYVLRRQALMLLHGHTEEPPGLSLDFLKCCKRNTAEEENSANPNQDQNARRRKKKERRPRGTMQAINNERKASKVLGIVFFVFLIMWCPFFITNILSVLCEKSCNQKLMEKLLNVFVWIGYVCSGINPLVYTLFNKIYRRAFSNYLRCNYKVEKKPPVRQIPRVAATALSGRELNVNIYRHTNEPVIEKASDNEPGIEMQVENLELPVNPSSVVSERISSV

[8] = target: 5-hydroxytryptamine receptor 5A (Homo sapiens, UniProt P47898); assay: Displacement of [3H]LSD from 5-HT5A receptor after 1.5 hrs by scintillation counting
SH-SY5Y = assay: Cytotoxicity against human SH-SY5Y cells by MTS assay; assay type: cell-based
[9] = target: Cyclin-dependent kinase 2/cyclin A (Homo sapiens, UniProt P24941); assay: Inhibition of human recombinant CDK2/cyclin A expressed in insect cells assessed as histone phosphorylation using [33P]gamma-ATP after 30 mins by scintillation counting
HEp-2 = assay: Cytotoxicity against human Hep2 cells; assay type: cell-based
[10] = Inhibition of PKG
[11] = Inhibition of pig brain CK1delta/epsilon assessed as RRKHAAIGSpAYSITA phosphorylation using [33P]gamma-ATP after 30 mins by scintillation counting; set-up: species or system Sus scrofa
[12] = Cytotoxicity against mouse LMM3 cells; assay type: cell-based
[13] = Inhibition of PKA
CDK9/cyclin T1 = CDK9/cyclin T1 (Homo sapiens, UniProt P50750); assay: Inhibition of human recombinant CDK9/cyclin T expressed in insect cells assessed as pRB fragment (773 to 928) phosphorylation using [33P]gamma-ATP after 30 mins by scintillation counting
HT-29 = assay: Cytotoxicity against human HT-29 cells; assay type: cell-based
[14] = target: Cyclin-dependent kinase 5 (Homo sapiens, UniProt Q00535); assay: Inhibition of CDK5
Cyclin-dependent kinase 5, sequence (Q00535 whole entry): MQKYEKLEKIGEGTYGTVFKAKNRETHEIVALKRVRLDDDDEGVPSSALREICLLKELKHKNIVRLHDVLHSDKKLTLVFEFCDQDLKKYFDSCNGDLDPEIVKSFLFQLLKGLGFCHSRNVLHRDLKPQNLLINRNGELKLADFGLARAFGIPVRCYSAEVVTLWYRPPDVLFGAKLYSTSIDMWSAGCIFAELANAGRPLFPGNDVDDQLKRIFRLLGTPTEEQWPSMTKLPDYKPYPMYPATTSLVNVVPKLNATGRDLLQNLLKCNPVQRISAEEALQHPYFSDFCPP

5-hydroxytryptamine receptor 2B, sequence (P41595 whole entry): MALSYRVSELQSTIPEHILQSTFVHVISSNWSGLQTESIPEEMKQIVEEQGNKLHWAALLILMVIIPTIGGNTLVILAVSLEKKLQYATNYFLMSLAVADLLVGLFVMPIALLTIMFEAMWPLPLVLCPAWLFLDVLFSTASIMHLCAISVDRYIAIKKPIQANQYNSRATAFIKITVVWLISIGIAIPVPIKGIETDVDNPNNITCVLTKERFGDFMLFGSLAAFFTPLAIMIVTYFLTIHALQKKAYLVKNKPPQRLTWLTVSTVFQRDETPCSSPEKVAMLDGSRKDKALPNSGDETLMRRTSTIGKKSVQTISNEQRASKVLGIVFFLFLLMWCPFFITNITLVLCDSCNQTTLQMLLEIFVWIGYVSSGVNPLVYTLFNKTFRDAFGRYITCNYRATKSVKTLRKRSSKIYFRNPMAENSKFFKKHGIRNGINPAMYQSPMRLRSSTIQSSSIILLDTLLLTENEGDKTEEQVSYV
D(1B) dopamine receptor, sequence (P21918 whole entry): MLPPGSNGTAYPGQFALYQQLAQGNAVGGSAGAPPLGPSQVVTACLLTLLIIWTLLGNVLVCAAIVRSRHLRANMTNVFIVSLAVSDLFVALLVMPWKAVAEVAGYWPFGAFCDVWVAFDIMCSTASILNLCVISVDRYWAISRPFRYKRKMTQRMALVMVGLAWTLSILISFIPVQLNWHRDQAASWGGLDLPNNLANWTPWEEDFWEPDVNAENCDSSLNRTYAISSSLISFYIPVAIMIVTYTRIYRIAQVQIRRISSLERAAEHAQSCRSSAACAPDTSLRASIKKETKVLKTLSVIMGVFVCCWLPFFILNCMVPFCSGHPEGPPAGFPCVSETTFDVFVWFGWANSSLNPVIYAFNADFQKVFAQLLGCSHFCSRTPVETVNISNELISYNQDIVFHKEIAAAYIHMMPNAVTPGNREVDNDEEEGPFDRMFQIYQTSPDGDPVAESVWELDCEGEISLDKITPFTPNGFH
5-hydroxytryptamine receptor 1D, sequence (P28221 whole entry): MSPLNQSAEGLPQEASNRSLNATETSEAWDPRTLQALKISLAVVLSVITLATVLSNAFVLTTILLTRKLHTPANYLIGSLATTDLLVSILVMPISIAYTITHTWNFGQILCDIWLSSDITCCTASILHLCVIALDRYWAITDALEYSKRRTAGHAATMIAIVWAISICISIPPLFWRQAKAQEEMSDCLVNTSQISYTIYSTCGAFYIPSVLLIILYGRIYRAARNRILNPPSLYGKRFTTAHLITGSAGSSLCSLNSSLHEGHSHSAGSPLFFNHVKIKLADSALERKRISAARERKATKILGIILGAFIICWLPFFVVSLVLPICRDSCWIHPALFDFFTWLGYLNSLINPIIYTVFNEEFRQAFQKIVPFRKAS
5-hydroxytryptamine receptor 5A, sequence (P47898 whole entry): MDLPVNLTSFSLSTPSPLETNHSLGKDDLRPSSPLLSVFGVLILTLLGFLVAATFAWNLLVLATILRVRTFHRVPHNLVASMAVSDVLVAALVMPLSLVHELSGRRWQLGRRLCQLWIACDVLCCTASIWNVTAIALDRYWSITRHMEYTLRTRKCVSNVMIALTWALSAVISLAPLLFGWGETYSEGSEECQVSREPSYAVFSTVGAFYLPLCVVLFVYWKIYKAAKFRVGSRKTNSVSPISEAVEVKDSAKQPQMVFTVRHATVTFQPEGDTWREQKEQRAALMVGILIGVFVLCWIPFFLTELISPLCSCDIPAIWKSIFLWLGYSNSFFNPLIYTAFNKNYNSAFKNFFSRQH
5-hydroxytryptamine receptor 7, sequence (P34969 whole entry): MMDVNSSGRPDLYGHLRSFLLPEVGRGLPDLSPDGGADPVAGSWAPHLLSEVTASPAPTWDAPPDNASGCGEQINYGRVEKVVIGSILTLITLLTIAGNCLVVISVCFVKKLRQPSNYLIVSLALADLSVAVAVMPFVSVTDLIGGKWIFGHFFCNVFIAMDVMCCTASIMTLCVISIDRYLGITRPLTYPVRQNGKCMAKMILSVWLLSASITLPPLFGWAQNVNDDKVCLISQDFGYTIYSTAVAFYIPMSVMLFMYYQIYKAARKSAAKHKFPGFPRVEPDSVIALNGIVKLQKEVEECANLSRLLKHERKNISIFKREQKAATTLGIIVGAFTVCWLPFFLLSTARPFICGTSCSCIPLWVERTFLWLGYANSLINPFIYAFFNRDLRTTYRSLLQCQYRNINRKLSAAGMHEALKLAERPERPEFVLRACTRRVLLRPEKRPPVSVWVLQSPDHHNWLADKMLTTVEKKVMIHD
Sodium-dependent dopamine transporter, sequence (Q01959 whole entry): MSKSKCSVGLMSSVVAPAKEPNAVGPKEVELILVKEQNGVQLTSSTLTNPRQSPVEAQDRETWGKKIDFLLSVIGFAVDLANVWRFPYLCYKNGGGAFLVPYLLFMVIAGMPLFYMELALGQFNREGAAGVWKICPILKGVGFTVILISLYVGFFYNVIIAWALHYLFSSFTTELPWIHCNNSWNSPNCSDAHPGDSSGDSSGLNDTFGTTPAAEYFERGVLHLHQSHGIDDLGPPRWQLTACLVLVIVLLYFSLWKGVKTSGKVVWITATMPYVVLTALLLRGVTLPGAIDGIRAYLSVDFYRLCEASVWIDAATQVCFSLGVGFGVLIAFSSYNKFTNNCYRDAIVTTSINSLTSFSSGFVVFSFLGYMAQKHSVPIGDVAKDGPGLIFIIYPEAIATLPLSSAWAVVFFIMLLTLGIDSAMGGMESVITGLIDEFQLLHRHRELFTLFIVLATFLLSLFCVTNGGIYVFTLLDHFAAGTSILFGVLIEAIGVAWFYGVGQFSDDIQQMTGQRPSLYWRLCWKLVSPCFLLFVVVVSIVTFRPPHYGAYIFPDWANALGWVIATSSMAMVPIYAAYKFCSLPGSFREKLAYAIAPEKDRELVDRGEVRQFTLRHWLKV
CDK9/cyclin T1, sequence (O60563 whole entry, the tested form may be a part): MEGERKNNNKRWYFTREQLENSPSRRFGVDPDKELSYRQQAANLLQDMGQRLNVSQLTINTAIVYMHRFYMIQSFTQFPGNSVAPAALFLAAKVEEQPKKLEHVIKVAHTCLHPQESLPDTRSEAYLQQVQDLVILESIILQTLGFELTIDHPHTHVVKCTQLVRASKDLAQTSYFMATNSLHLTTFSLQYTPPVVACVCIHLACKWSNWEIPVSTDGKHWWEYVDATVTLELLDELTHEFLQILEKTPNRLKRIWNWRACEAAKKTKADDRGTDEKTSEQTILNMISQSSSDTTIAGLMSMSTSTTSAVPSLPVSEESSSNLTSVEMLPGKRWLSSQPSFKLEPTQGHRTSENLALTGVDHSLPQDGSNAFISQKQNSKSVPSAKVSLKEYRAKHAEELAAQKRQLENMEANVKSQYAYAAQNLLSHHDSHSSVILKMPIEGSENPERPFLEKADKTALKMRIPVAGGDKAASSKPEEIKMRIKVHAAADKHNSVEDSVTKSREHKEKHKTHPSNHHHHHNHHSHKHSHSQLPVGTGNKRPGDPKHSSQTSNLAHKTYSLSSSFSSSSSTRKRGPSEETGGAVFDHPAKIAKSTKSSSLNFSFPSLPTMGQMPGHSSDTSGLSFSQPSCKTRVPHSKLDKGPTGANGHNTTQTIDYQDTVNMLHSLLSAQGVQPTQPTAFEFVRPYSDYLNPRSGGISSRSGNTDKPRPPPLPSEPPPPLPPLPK
CDK9/cyclin T1, sequence (P50750 whole entry, the tested form may be a part): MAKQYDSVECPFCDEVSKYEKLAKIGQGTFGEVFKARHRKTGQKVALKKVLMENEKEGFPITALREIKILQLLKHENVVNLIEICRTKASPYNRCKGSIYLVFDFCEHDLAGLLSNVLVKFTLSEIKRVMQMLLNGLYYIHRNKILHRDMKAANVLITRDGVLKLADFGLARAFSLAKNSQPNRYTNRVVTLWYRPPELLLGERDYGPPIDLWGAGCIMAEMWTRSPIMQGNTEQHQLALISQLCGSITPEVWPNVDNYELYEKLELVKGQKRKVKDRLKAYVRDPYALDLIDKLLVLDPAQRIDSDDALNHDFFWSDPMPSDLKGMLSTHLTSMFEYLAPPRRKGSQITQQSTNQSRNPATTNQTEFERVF

Row | Structure (SMILES) | IC50 [2] | IC50 (A549; Homo sapiens, A549, 72 h) | Ki [3] | Ki [4] | IC50 (Plasmodium falciparum) | Ki [5] | Ki (D(1B) dopamine receptor) | IC50 [6] | Ki [7] | IC50 [1] | Ki [2] | IC50 [4] | IC50 [5] | IC50 [7] | IC50 [8] | further results
1 | COc1cccc2[nH]cc(-c3ccnc(N)n3)c12 | > 10 µM | > 420 µM | > 10 µM | 0.088 µM | 40 µM | 1.35 µM | > 10 µM | > 10 µM | > 10 µM | – | – | – | – | – | – | Ki [1]: 1.99 µM; Ki [8]: 1.53 µM
2 | Nc1nc(Cl)ncc1-c1c[nH]c2cccc(O)c12 | – | > 256 µM | – | – | > 38 µM | – | > 10 µM | > 10 µM | – | > 10 µM | 7.04 µM | > 10 µM | > 10 µM | > 10 µM | > 10 µM | IC50 [3]: > 10 µM
3 | Nc1nccc(-c2c[nH]c3cccc(O)c23)n1 [MERIDIANIN A] | – | 15 µM | > 10 µM | 0.15 µM | 12 µM | 0.684 µM | > 10 µM | – | > 10 µM | > 10 µM | > 10 µM | – | – | – | > 10 µM | IC50 (SH-SY5Y): > 30 µM; IC50 [9]: 3.1 µM; IC50 (HEp-2): > 100 µM; IC50 [10]: 200 µM; IC50 [11]: 1.1 µM; Ki [6]: 2.35 µM; IC50 [12]: > 100 µM; IC50 [13]: 11 µM; IC50 (CDK9/cyclin T1): 2.4 µM; IC50 (HT-29): > 100 µM; IC50 [14]: 3.5 µM
4 | CCN(CC)c1nccc(-c2c[nH]c3cc(Cl)ccc23)n1 [MERIDOQUIN] | – | > 333 µM | – | – | 200 µM | – | – | – | – | – | – | – | – | – | – | –
5 | Nc1nc(Br)ncc1-c1c[nH]c2cccc(O)c12 [PSAMMOPEMMIN A] | > 10 µM | > 219 µM | > 10 µM | – | > 33 µM | – | > 10 µM | > 10 µM | – | > 10 µM | – | > 10 µM | > 10 µM | > 10 µM | > 10 µM | –
6 | CC1=C[C@H]2O[C@@H]3C[C@H]4OC(=O)/C=C\C=C\[C@H]([C@@H](C)O)OCC/C(C)=C/C(=O)OC[C@@]2(CC1)[C@]4(C)[C@]31CO1 [RORIDIN E] | – | – | – | – | – | – | – | – | – | – | – | – | – | – | – | IC50 (A549; a549): < 9.7 µM
